Tests used:
[1] = target: Melanin-concentrating hormone receptor 1 (Homo sapiens, UniProt Q99705); test: Displacement of [125I]MCH from MCHR1 expressed in CHO cells; type: cell-based
Procedure, shortened: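 Human MCH R1, CHO cell membranes (0.1 mg/mL) on SPA beads (1 mg/mL). Buffer: 25 mM HEPES, 10 mM MgCl2, 5 mM MnCl2, 0.1% BSA, pH 7.4. Incubation 2–4 h at room temperature, scintillation count. Ki by non-linear regression; mean ± range of two determinations, each in quadruplicate.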

hERG (KCNH2) [2] = target: T1, hERG (KCNH2) (Homo sapiens, UniProt Q12809); test: Inhibition of hERG expressed in CHO cells at 5 ug/mL by rubidium efflux assay; type: toxicity, cell-based; conditions: CHO cells that express hERG
T1 sequence (Q12809 whole entry): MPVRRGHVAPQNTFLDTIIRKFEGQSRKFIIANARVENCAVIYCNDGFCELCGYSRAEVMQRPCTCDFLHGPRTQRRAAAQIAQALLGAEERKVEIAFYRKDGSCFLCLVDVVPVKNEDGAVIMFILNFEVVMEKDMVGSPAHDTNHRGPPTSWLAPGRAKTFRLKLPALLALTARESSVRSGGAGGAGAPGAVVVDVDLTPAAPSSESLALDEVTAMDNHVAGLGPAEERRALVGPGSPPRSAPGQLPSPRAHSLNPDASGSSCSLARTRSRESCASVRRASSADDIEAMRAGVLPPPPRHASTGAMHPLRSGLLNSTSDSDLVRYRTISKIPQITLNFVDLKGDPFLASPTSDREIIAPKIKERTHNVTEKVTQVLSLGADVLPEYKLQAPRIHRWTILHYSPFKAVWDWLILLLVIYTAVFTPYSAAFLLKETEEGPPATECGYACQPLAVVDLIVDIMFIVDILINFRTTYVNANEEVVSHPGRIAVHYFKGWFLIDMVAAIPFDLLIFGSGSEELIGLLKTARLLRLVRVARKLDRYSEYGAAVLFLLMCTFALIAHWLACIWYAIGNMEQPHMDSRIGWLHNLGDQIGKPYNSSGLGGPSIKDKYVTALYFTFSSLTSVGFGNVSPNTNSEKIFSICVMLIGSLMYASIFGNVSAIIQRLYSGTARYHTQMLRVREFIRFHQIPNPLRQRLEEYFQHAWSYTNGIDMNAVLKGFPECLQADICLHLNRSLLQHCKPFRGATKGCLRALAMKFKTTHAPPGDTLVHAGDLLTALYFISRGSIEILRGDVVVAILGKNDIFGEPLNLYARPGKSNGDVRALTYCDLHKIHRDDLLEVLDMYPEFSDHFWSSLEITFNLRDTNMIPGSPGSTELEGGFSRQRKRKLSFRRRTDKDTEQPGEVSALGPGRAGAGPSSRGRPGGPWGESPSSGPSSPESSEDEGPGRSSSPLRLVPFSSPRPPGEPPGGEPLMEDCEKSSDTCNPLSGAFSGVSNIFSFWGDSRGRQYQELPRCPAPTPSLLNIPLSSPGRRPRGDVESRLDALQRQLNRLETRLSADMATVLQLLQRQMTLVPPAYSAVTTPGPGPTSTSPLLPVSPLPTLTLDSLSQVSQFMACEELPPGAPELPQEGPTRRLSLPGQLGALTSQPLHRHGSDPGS
Procedure, shortened: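 hERG-CHO cells plated 24 h, then loaded 3 h in HEPES-buffered saline with 5.4 mM RbCl. Compound added and equilibrated 30 min at 37 °C. Cells washed three times in Rb-free saline (5.4 mM KCl), then depolarized 5 min with 45.4 mM KCl.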

hERG (KCNH2) [3] = target: T1, hERG (KCNH2); test: Inhibition of hERG expressed in CHO cells at […] by rubidium efflux assay; type: toxicity, cell-based; conditions: CHO cells that express hERG

Sequence of Melanin-concentrating hormone receptor 1 (Q99705 whole entry): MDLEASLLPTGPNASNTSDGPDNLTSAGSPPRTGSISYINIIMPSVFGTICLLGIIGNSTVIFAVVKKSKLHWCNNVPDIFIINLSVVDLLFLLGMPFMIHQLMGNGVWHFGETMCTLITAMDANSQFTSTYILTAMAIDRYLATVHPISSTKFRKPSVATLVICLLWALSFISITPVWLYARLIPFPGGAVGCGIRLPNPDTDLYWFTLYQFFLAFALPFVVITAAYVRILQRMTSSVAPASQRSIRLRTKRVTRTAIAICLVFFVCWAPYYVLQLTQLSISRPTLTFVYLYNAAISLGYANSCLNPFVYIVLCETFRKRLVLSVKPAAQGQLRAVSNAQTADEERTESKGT

O=C(Nc1ccc(F)c(Cl)c1)N(CCN1CCCC1)C1CC=C(c2cncnc2)CC1 (stereo not given)
Ki [1]: 147 nM
inhibition at 5 ug/mL (hERG (KCNH2) [2]): 85%

N#Cc1cccc([C@]23CC[C@@H](N(CCN4CC[C@@H](O)C4)C(=O)Nc4ccc5c(c4)OCO5)CC2C3)c1 (stereo not given in full)
Ki [1]: 134 nM

O=C(Nc1ccc(F)c(Cl)c1)N(CCN1CCCC1)C1CC=C(c2ccco2)CC1 (stereo not given)
Ki [1]: 117 nM

CS(=O)(=O)N1CCC(CN(C(=O)Nc2cccc(F)c2)[C@@H]2CC[C@]3(c4cccc(C#N)c4)CC3C2)CC1 (stereo not given in full)
inhibition at […] (hERG (KCNH2) [3]): 25%
Ki [1]: 9.7 nM
inhibition at 5 ug/mL (hERG (KCNH2) [2]): 47%

COC(=O)c1cccc([C@]23CC[C@@H](N(CCN(C(C)C)C(C)C)C(=O)Nc4ccc(F)c(F)c4)CC2C3)c1 (stereo not given in full)
inhibition at […] (hERG (KCNH2) [3]): 57%
inhibition at 5 ug/mL (hERG (KCNH2) [2]): 85%

N#Cc1cccc(NC(=O)N(CCN2CC[C@@H](O)C2)[C@@H]2CC[C@]3(c4cccc(C#N)c4)CC3C2)c1 (stereo not given in full)
Ki [1]: 92 nM

N#Cc1cccc([C@]23CC[C@@H](N(CCN4CC[C@@H](O)C4)C(=O)Nc4cccc([N+](=O)[O-])c4)CC2C3)c1 (stereo not given in full)
Ki [1]: 60 nM

Cc1cc(C)cc(NC(=O)N(CCN2CC[C@@H](O)C2)[C@@H]2CC[C@]3(c4cccc(C#N)c4)CC3C2)c1 (stereo not given in full)
Ki [1]: 539 nM

CC1CCCN1CCN(C(=O)Nc1ccc(F)c(Cl)c1)[C@@H]1CC[C@]2(c3cccc(C#N)c3)CC2C1 (stereo not given in full)
Ki [1]: 16 nM

N#Cc1cccc([C@]23CC[C@@H](N(CCN4CCCCCC4)C(=O)Nc4ccc(F)c(Cl)c4)CC2C3)c1 (stereo not given in full)
Ki [1]: 15 nM

N#Cc1cccc([C@]23CC[C@@H](N(CCN4CC[C@@H](O)C4)C(=O)Nc4cccc(Cl)c4)CC2C3)c1 (stereo not given in full)
Ki [1]: 27 nM

CS(=O)(=O)N1CCC[C@H]1CN(C(=O)Nc1ccc(F)c(Cl)c1)[C@@H]1CC[C@]2(c3cccc(C#N)c3)CC2C1 (stereo not given in full)
inhibition at […] (hERG (KCNH2) [3]): 32%
Ki [1]: 559 nM
inhibition at 5 ug/mL (hERG (KCNH2) [2]): 13%

CC(C)N(CCN(C(=O)Nc1cccc(Cl)c1)[C@@H]1CC[C@]2(c3cccc(C#N)c3)CC2C1)C(C)C (stereo not given in full)
Ki [1]: 6 nM

CC(=O)N1CCC(CN(C(=O)Nc2ccc(F)c(Cl)c2)[C@@H]2CC[C@]3(c4cccc(C#N)c4)CC3C2)CC1 (stereo not given in full)
inhibition at […] (hERG (KCNH2) [3]): 32%
Ki [1]: 312 nM
inhibition at 5 ug/mL (hERG (KCNH2) [2]): 37%

CC(C)N(CCN(C(=O)Nc1ccc(F)c(Cl)c1)[C@@H]1CC[C@]2(c3cccc(CN)c3)CC2C1)C(C)C (stereo not given in full)
inhibition at […] (hERG (KCNH2) [3]): 22%
Ki [1]: 2.3 nM
inhibition at 5 ug/mL (hERG (KCNH2) [2]): 32%

CS(=O)(=O)N1CCCCC1CN(C(=O)Nc1ccc(F)c(Cl)c1)[C@@H]1CC[C@]2(c3cccc(C#N)c3)CC2C1 (stereo not given in full)
inhibition at […] (hERG (KCNH2) [3]): 31%
Ki [1]: 295 nM
inhibition at 5 ug/mL (hERG (KCNH2) [2]): 3%

N#Cc1cccc([C@]23CC[C@@H](N(CCN4CC[C@@H](O)C4)C(=O)Nc4ccccc4)CC2C3)c1 (stereo not given in full)
Ki [1]: 132 nM

Cc1ccc(NC(=O)N(CCN2CC[C@@H](O)C2)[C@@H]2CC[C@]3(c4cccc(C#N)c4)CC3C2)cc1F (stereo not given in full)
Ki [1]: 48 nM

CC(C)N(CCN(C(=O)Nc1cccc(F)c1)[C@@H]1CC[C@]2(c3cccc(C#N)c3)CC2C1)C(C)C (stereo not given in full)
Ki [1]: 2.1 nM

N#Cc1cccc([C@]23CC[C@@H](N(CCN4CC[C@@H](O)C4)C(=O)Nc4cccc(F)c4)CC2C3)c1 (stereo not given in full)
Ki [1]: 20 nM

N#Cc1cccc([C@]23CC[C@@H](N(CCN4CC[C@@H](O)C4)C(=O)Nc4cc(F)cc(F)c4)CC2C3)c1 (stereo not given in full)
Ki [1]: 15 nM

CC1CCCCN1CCN(C(=O)Nc1ccc(F)c(Cl)c1)[C@@H]1CC[C@]2(c3cccc(C#N)c3)CC2C1 (stereo not given in full)
Ki [1]: 15 nM

N#Cc1cccc([C@]23CC[C@@H](N(CCN4CC[C@@H](O)C4)C(=O)NC4CCCCC4)CC2C3)c1 (stereo not given in full)
Ki [1]: 2210 nM

CC(C)N(CCN(C(=O)Nc1ccc(F)c(F)c1)[C@@H]1CC[C@]2(c3cccc(C#N)c3)CC2C1)C(C)C (stereo not given in full)
Ki [1]: 2.8 nM

COc1cccc(NC(=O)N(CCN2CC[C@@H](O)C2)[C@@H]2CC[C@]3(c4cccc(C#N)c4)CC3C2)c1 (stereo not given in full)
Ki [1]: 373 nM

N#Cc1cccc([C@]23CC[C@@H](N(CCN4CC[C@@H](O)C4)C(=O)Nc4ccc(F)c(F)c4)CC2C3)c1 (stereo not given in full)
Ki [1]: 20 nM

CC(C)N(CCN(C(=O)Nc1cccc(Br)c1)[C@@H]1CC[C@]2(c3cccc(C#N)c3)CC2C1)C(C)C (stereo not given in full)
Ki [1]: 5.7 nM

CCO/N=C/c1cccc([C@]23CC[C@@H](N(CCN(C(C)C)C(C)C)C(=O)Nc4ccc(F)c(Cl)c4)CC2C3)c1 (stereo not given in full)
Ki [1]: 29 nM

CN(C)Cc1ncc(C2=CCC(N(CCN3CCCC3)C(=O)Nc3ccc(F)c(Cl)c3)CC2)s1 (stereo not given)
Ki [1]: 648 nM

CC(C)N(CCN(C(=O)Nc1ccc(F)c(Cl)c1)[C@@H]1CC[C@]2(c3cccc(CN(C)C)c3)CC2C1)C(C)C (stereo not given in full)
inhibition at […] (hERG (KCNH2) [3]): -1%
Ki [1]: 13 nM
inhibition at 5 ug/mL (hERG (KCNH2) [2]): 5%

CC(=O)NC1CCN(CCN(C(=O)Nc2ccc(F)c(Cl)c2)[C@@H]2CC[C@]3(c4cccc(C#N)c4)CC3C2)C1 (stereo not given in full)
Ki [1]: 23 nM

N#Cc1cccc([C@]23CC[C@@H](N(CCN4CC[C@@H](O)C4)C(=O)Nc4ccc(F)cc4)CC2C3)c1 (stereo not given in full)
Ki [1]: 54 nM

N#Cc1cccc([C@]23CC[C@@H](N(CC4CCN(C5CCOCC5)CC4)C(=O)Nc4ccc(F)c(Cl)c4)CC2C3)c1 (stereo not given in full)
inhibition at […] (hERG (KCNH2) [3]): 75%
inhibition at 5 ug/mL (hERG (KCNH2) [2]): 91%

Cc1ccc(C2=CCC(N(CCN3CCCC3)C(=O)Nc3ccc(F)c(Cl)c3)CC2)s1 (stereo not given)
Ki [1]: 85 nM
inhibition at 5 ug/mL (hERG (KCNH2) [2]): 12%

O=Cc1ccc(C2=CCC(N(CCN3CCCC3)C(=O)Nc3ccc(F)c(Cl)c3)CC2)o1 (stereo not given)
Ki [1]: 51 nM
inhibition at 5 ug/mL (hERG (KCNH2) [2]): 47%

N#Cc1cccc([C@]23CC[C@@H](N(CCN4CCCC(CO)C4)C(=O)Nc4ccc(F)c(Cl)c4)CC2C3)c1 (stereo not given in full)
Ki [1]: 15 nM

CS(=O)(=O)N1CCC(CN(C(=O)Nc2ccc(F)c(Cl)c2)[C@@H]2CC[C@]3(c4cccc(C#N)c4)CC3C2)CC1 (stereo not given in full)
inhibition at […] (hERG (KCNH2) [3]): 6%
Ki [1]: 7.2 nM
inhibition at 5 ug/mL (hERG (KCNH2) [2]): 24%

CS(=O)(=O)N1CCC(CCN(C(=O)Nc2ccc(F)c(C(F)(F)F)c2)[C@@H]2CC[C@]3(c4cccc(C#N)c4)CC3C2)CC1 (stereo not given in full)
inhibition at […] (hERG (KCNH2) [3]): 18%
Ki [1]: 80 nM
inhibition at 5 ug/mL (hERG (KCNH2) [2]): 20%

N#Cc1cccc([C@]23CC[C@@H](N(CCN4CCOCC4)C(=O)Nc4ccc(F)c(Cl)c4)CC2C3)c1 (stereo not given in full)
Ki [1]: 53 nM

O=C(Nc1ccc(F)c(Cl)c1)N(CCN1CCCC1)C1CC=C(c2cc3ccccc3o2)CC1 (stereo not given)
Ki [1]: 316 nM

CC(C)N(CCN(C(=O)Nc1cccc(C#N)c1)[C@@H]1CC[C@]2(c3cccc(C#N)c3)CC2C1)C(C)C (stereo not given in full)
Ki [1]: 7.6 nM

N#Cc1cccc([C@]23CC[C@@H](N(CCN4CCC(O)CC4)C(=O)Nc4ccc(F)c(Cl)c4)CC2C3)c1 (stereo not given in full)
Ki [1]: 22 nM

O=C(Nc1ccc(F)c(Cl)c1)N(CCN1CCCC1)C1CC=C(c2ccc[nH]2)CC1 (stereo not given)
Ki [1]: 1970 nM

N#Cc1ncc(C2=CCC(N(CCN3CCCC3)C(=O)Nc3ccc(F)c(Cl)c3)CC2)s1 (stereo not given)
Ki [1]: 57 nM

CC(C)N(CCN(C(=O)Nc1ccc(F)cc1)[C@@H]1CC[C@]2(c3cccc(C#N)c3)CC2C1)C(C)C (stereo not given in full)
Ki [1]: 10.4 nM

CC(C)N(CCN(C(=O)Nc1ccc(F)c(Cl)c1)[C@@H]1CC[C@]2(c3cccc(CN4CC[C@H](O)C4)c3)CC2C1)C(C)C (stereo not given in full)
inhibition at […] (hERG (KCNH2) [3]): -4%
Ki [1]: 21 nM
inhibition at 5 ug/mL (hERG (KCNH2) [2]): -1%

CS(=O)(=O)N1CCCC(CN(C(=O)Nc2ccc(F)c(Cl)c2)[C@@H]2CC[C@]3(c4cccc(C#N)c4)CC3C2)C1 (stereo not given in full)
inhibition at […] (hERG (KCNH2) [3]): 3%
Ki [1]: 211 nM
inhibition at 5 ug/mL (hERG (KCNH2) [2]): 9%

N#Cc1cccc([C@]23CC[C@@H](N(CCN4CC[C@@H](O)C4)C(=O)Nc4ccccc4F)CC2C3)c1 (stereo not given in full)
Ki [1]: 1880 nM

CC(C)N(CCN(C(=O)Nc1ccc(F)c(Cl)c1)[C@@H]1CC[C@]2(c3cccc(CN4CCN(C)CC4)c3)CC2C1)C(C)C (stereo not given in full)
inhibition at […] (hERG (KCNH2) [3]): 10%
Ki [1]: 54 nM
inhibition at 5 ug/mL (hERG (KCNH2) [2]): 13%

CCN(CCO)CCN(C(=O)Nc1ccc(F)c(Cl)c1)[C@@H]1CC[C@]2(c3cccc(C#N)c3)CC2C1 (stereo not given in full)
Ki [1]: 11 nM

N#Cc1cccc([C@]23CC[C@@H](N(CCN4CC[C@@H](O)C4)C(=O)Nc4cccc(Br)c4)CC2C3)c1 (stereo not given in full)
Ki [1]: 34 nM

CC(C)N(CCN(C(=O)Nc1cccc([N+](=O)[O-])c1)[C@@H]1CC[C@]2(c3cccc(C#N)c3)CC2C1)C(C)C (stereo not given in full)
Ki [1]: 2.7 nM

CC(C)N(CCN(C(=O)Nc1ccc(F)c(F)c1)[C@@H]1CC[C@]2(c3cccc(Br)c3)CC2C1)C(C)C (stereo not given in full)
Ki [1]: 7.8 nM

CC(C)N(CCN(C(=O)Nc1ccc(F)c(F)c1)[C@@H]1CC[C@]2(c3ccccc3)CC2C1)C(C)C (stereo not given in full)
Ki [1]: 92 nM

CC(C)N(CCN(C(=O)Nc1cc(Cl)nc(Cl)c1)[C@@H]1CC[C@]2(c3cccc(C#N)c3)CC2C1)C(C)C (stereo in doubt; 6j)
Ki [1]: 2 nM

CC(C)N(CCN(C(=O)Nc1cc(F)cc(F)c1)[C@@H]1CC[C@]2(c3cccc(C#N)c3)CC2C1)C(C)C (stereo not given in full)
Ki [1]: 4.5 nM

CC(C)N(CCN(C(=O)Nc1cc(Cl)nc(Cl)c1)[C@@H]1CC[C@]2(c3cccc(C#N)c3)CC2C1)C(C)C (stereo in doubt; 13)
Ki [1]: 2.4 nM
inhibition at 5 ug/mL (hERG (KCNH2) [2]): 59%

Source: ChEMBL document CHEMBL1143739, “SAR study of bicyclo[4.1.0]heptanes as melanin-concentrating hormone receptor R1 antagonists: taming hERG” (Bioorg Med Chem, 2007)
